Results on 2 molecules are retold here after ChEMBL document CHEMBL3758120, “Synthesis and Mechanism Studies of 1,3-Benzoazolyl Substituted Pyrrolo[2,3-b]pyrazine Derivatives as Nonintercalative Topoisomerase II Catalytic Inhibitors” (J Med Chem, 2016).

For experiment [1], the system named is HL-60. The experiment is described as follows: Induction of apoptosis in human HL60 cells assessed as viable cells at 1 uM after 12 hrs by annexin V-FITC/propidium iodide staining-based flow cytometric analysis (reference value: 99.12 to 99.33%). The format is functional. The settings on record: HL-60, 12 h, read-out: Activity. The method, boiled down: (§1)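 HL-60 cells at 5.0 × 10^5 cells/ml treated for 12 h (0.5–2 μM) or 24 h (0.25–1 μM), washed twice in cold PBS, resuspended in binding buffer, stained with annexin V-FITC and propidium iodide for 15 min in the dark, analysed by flow cytometry within 1 h; quadrants define live, early and late apoptotic cells. Three repeats.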

Experiment [2] relates to HL-60. The experiment is described as follows: Resistance index, ratio of IC50 for human HL60/MX2 cells to IC50 for HL60 cells. The format is functional. Summed up:
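Resistance index calculated as MTT-derived IC50 (48 h exposure, 0-50 μM, A570 readout) in HL-60/MX2 divided by IC50 in parental HL-60.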

For experiment [3], the system named is HL-60. The experiment is described as follows: Induction of apoptosis in human HL60 cells assessed as viable cells at 0.5 uM after 12 hrs by annexin V-FITC/propidium iodide staining-based flow cytometric analysis (reference value: 99.12 to 99.33%). Format: functional. The settings on record: HL-60, 12 h, read-out: Activity. The method, boiled down:
as §1

The subject of experiment [4] is K562. The experiment is described as follows: Antiproliferative activity against human K562 cells after 48 hrs by MTT assay. Format: functional, cell-based. The settings on record: K562, 48 h. Summed up:
(§2)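 Cells seeded at 5000 per well and left overnight, then exposed to increasing concentrations (0-50 μM) for 48 h. […] HL-60/MX2 is a mitoxantrone-selected HL-60 derivative with reduced Topo IIα/β.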

Experiment [5] concerns HL-60. The experiment in a line: Induction of apoptosis in human HL60 cells assessed as dead cells at 0.5 uM after 12 hrs by annexin V-FITC/propidium iodide staining-based flow cytometric analysis (reference value: 0.12 to 0.15%). Format: functional.
Experiment [6] addresses DNA topoisomerase 2-alpha (Homo sapiens, UniProt P11388). The experiment in a line: Inhibition of purified human topoisomerase 2 using supercoiled pBR322 DNA as substrate assessed as linear DNA formation at 20 uM incubated for 6 mins by agarose gel electrophoresis. Summed up:
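Human Topo II (6 units) with 0.1 μg supercoiled pBR322 in 50 mM Tris-HCl pH 8.0, 150 mM NaCl, 10 mM MgCl2, 2 mM ATP, 0.5 mM DTT, 30 μg/ml BSA; compounds at 20 μM, etoposide 100 μM. After 6 min at 37 °C, complexes trapped with SDS then EDTA, proteinase K 30 min at 45 °C, heated 72 °C 2 min, run on 1% agarose; linear DNA scored. Antagonism tested by compound pretreatment before etoposide.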

Experiment [7] relates to HL-60. The experiment is described as follows: Induction of apoptosis in human HL60 cells assessed as late apoptotic cells at 1 uM after 12 hrs by annexin V-FITC/propidium iodide staining-based flow cytometric analysis (reference value: 0.17 to 0.18%). The format is functional. Summed up:
as §1

Experiment [8] concerns A549. The experiment in a line: Antiproliferative activity against human A549 cells after 48 hrs by MTT assay. The format is functional, cell-based. The settings on record: A549, 48 h. Summed up: as §2
Experiment [9] relates to HL-60. The experiment is described as follows: Induction of apoptosis in human HL60 cells assessed as early apoptotic cells at 0.5 uM after 12 hrs by annexin V-FITC/propidium iodide staining-based flow cytometric analysis (reference value: 0.38 to 0.55%). Format: functional. The method, boiled down: as §1
For experiment [10], the system named is HL-60. The experiment in a line: Induction of apoptosis in human HL60 cells assessed as early apoptotic cells at 1 uM after 12 hrs by annexin V-FITC/propidium iodide staining-based flow cytometric analysis (reference value: 0.38 to 0.55%). Format: functional. The method, boiled down:
as §1

The test system of experiment [11] is HL-60. The experiment is described as follows: Induction of apoptosis in human HL60 cells assessed as viable cells at 1 uM after 24 hrs by annexin V-FITC/propidium iodide staining-based flow cytometric analysis (reference value: 97.75%). The format is functional. The settings on record: HL-60, 24 h, read-out: Activity. The method, boiled down:
as §1

Experiment [12] is described as follows: Antiproliferative activity against human HL60 cells after 48 hrs by MTT assay. The format is functional, cell-based. The settings on record: HL-60, 48 h. Summed up:
as §2

For experiment [13], the system named is HL-60. The experiment is described as follows: Induction of apoptosis in human HL60 cells assessed as dead cells at 1 uM after 24 hrs by annexin V-FITC/propidium iodide staining-based flow cytometric analysis (reference value: 0.12%). Format: functional.
In experiment [14] the test system is HL-60. The experiment is described as follows: Induction of apoptosis in human HL60 cells assessed as late apoptotic cells at 2 uM after 12 hrs by annexin V-FITC/propidium iodide staining-based flow cytometric analysis (reference value: 0.17 to 0.18%). Format: functional. The method, boiled down:
as §1

The test system of experiment [15] is HL-60. The experiment is described as follows: Induction of apoptosis in human HL60 cells assessed as late apoptotic cells at 0.25 uM after 24 hrs by annexin V-FITC/propidium iodide staining-based flow cytometric analysis (reference value: 1.64%). Format: functional. Summed up: as §1
In experiment [16] the target is T1, DNA topoisomerase 1 (Homo sapiens) (UniProt P11387).
T1 sequence (whole entry): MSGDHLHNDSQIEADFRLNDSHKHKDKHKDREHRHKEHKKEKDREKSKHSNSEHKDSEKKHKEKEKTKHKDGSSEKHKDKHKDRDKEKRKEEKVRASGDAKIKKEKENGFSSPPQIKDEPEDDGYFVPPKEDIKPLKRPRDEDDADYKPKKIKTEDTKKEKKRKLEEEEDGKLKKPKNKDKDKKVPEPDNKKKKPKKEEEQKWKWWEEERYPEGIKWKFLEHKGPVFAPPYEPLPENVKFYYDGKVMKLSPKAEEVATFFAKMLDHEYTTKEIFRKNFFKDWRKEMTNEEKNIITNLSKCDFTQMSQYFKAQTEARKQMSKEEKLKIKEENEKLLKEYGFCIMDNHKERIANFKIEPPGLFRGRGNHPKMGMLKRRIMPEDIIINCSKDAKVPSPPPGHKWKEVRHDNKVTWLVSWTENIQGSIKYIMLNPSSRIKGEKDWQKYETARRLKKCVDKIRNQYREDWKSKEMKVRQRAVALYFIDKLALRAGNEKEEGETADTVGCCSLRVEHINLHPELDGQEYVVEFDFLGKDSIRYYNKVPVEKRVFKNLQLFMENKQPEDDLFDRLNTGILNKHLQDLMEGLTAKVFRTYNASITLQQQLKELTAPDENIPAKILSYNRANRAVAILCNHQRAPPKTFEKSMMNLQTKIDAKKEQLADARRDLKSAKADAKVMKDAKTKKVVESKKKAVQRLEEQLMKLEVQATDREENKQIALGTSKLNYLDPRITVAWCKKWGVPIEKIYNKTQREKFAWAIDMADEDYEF
The experiment in a line: Inhibition of recombinant human topoisomerase 1 assessed as interacaltion of pBR322 DNA at 50 uM pre-incubated with DNA followed by incubation with enzyme for 30 mins by agarose gel electrophoresis. Summed up:
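Supercoiled pBR322 first relaxed with Topo I in 50 mM Tris-HCl pH 7.5, 50 mM KCl, 10 mM MgCl2, 0.5 mM DTT, 0.1 mM EDTA, 30 μg/ml BSA. 0.1 μg relaxed DNA preincubated with compound 10 min at room temperature, then Topo I (1 unit) added for 30 min at 37 °C; phenol-chloroform extracted, SDS/EDTA stop, 1% agarose 1 h at 90 V; ethidium bromide as intercalator reference.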

Experiment [17] has as its system HL-60. The experiment is described as follows: Induction of apoptosis in human HL60 cells assessed as dead cells at 2 uM after 12 hrs by annexin V-FITC/propidium iodide staining-based flow cytometric analysis (reference value: 0.12 to 0.15%). The format is functional.
For experiment [18], the system named is HL-60. The experiment in a line: Induction of apoptosis in human HL60 cells assessed as late apoptotic cells at 1 uM after 24 hrs by annexin V-FITC/propidium iodide staining-based flow cytometric analysis (reference value: 1.64%). Format: functional. The method, boiled down:
as §1

Active and inactive are the calls of the source. No cut-off for these calls is given here.

DNA topoisomerase 2-alpha, sequence (P11388 whole entry): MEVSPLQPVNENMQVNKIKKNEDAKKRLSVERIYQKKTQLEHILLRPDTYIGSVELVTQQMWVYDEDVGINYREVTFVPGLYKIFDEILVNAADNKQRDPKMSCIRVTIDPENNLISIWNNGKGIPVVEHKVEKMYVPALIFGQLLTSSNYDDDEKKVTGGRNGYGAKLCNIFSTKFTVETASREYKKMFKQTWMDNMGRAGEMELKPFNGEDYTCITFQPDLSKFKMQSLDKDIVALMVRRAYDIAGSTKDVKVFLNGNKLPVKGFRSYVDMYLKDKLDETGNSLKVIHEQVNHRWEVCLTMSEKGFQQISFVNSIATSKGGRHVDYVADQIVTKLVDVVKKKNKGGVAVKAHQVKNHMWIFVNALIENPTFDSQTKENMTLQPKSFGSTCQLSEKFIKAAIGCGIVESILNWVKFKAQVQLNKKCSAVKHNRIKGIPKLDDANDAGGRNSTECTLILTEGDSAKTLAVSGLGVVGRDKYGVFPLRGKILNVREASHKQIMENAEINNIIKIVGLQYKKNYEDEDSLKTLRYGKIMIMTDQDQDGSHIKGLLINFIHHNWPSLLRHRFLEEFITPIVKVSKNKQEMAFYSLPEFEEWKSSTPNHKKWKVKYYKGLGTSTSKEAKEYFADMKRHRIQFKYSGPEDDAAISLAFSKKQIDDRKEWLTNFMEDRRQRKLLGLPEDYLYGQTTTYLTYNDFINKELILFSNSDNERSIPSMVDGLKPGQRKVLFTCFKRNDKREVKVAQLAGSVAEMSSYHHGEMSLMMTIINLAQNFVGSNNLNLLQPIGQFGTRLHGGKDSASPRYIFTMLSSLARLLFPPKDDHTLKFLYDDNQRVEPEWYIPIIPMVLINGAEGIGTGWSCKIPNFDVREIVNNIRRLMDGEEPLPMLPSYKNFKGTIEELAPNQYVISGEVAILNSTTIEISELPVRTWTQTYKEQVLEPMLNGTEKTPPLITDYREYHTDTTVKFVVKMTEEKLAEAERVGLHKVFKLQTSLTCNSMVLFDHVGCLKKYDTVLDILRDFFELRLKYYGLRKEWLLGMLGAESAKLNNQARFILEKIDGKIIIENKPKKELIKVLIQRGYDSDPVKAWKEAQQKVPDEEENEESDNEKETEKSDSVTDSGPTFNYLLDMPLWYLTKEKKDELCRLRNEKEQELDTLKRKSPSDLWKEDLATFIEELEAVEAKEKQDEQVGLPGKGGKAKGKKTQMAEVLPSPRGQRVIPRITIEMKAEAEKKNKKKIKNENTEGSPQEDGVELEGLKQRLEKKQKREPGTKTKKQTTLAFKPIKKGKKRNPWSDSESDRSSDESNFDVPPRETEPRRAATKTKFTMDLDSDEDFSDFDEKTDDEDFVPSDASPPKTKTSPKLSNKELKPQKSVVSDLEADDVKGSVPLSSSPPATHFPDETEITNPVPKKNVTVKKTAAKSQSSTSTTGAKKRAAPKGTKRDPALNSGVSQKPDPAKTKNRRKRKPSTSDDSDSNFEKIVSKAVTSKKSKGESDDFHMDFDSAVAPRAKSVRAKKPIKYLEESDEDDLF

In the case of `CN(C)CCCCn1c(N)c(-c2nc3ccccc3[nH]2)c2nc(C#N)c(C#N)nc21`, the values for the viability at 1 µM in [1] and in [11] were 98.7% and 0.65%, respectively. In [2], the “Ratio IC50” value was 4.1. Besides, the viability at 0.5 µM in experiment [3] was 99.3%. For the same molecule, the concentration for half-maximal inhibition (IC50) in [4] was 1430 nM; in [8] it was 8.24 µM; in experiment [12] it was 430 nM. Moreover, the Activity in experiment [5] is listed as 0.05%; in experiment [7], 0.39%; in experiment [9], 0.46%; in experiment [10], 0.82%; in experiment [13], 8.31%; in experiment [14] it was 64.15%. In addition, the Activity in experiment [15] was 0.42%; in [17], 1.96%; in experiment [18], 90.51%. Also, the inhibition result in experiment [6] and in experiment [16] was “inactive” each time.

With `CCN(CC)CCCCn1c(N)c(-c2nc3ccccc3[nH]2)c2nc(C#N)c(C#N)nc21`, the viability at 1 µM in [1] was 97.2%; in experiment [11] it was 32.9%. In [2], the “Ratio IC50” value is listed as 3.3. The viability at 0.5 µM in experiment [3] is 99.3%. Further, the concentration for half-maximal inhibition (IC50) in [4] worked out at 1440 nM; in [8], 5.75 µM; in experiment [12], 460 nM. For the same molecule, the Activity is on record as 0.1% in experiment [5]; 1.19% in experiment [7]; 0.35% in [9]; 1.39% in [10]; 12.63% in [13]; 46.73% in [14]. In addition, the Activity in [15] is reported as 0.41%; in [17], 1.36%; in experiment [18], 45.05%. Also, the inhibition entry in [6] and in [16] was “inactive” each time.
